Data published in article PMC3130141 (Archives of Drug Information, 2011).

Legend:
[1] = system: Japanese patients with advanced solid tumors; assay: Laboratory assessments; format: in vivo, human; settings: for Neutropenia, patients with grade ≥3 abnormal laboratory finding: cut-off <1.0 × 10^9/L; for Leukopenia, patients with grade ≥3 abnormal laboratory finding: cut-off <2.0 × 10^9/L; for Hemoglobin decreased, patients with grade ≥3 abnormal laboratory finding: cut-off <8.0 g/dL; for Thrombocytopenia, patients with grade ≥3 abnormal laboratory finding: cut-off <50.0 × 10^9/L; for Weight decreased, patients with grade ≥3 abnormal vital sign: cut-off ≥20% from baseline
[2] = system: Japanese patients with advanced solid tumors; assay: Dose-limiting toxicities and maximum tolerated dose during cycle 1; format: in vivo, human; settings: dose escalation halted at 25 mg
Procedure, shortened: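 Open-label dose escalation in sequential cohorts at 10, 15, 20 or 25 mg, given as a 1-h iv infusion on days 1, 8 and 15 of 28-day cycles. DLT: grade 3/4 hemolysis, grade 4 hematologic toxicity, febrile grade 3/4 neutropenia, prolonged diarrhea or vomiting, or other grade 3/4 non-hematologic toxicity (CTCAE v3.0). MTD: highest dose with ≤1 of 6 evaluable patients having a cycle 1 DLT.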

[3] = system: human tumor xenograft models including a primary bladder tumor model and the rituximab-insensitive non-Hodgkin's lymphoma model, DoHH2T53; settings: cited from earlier work
[4] = system: Western patients with solid tumors; settings: cited from earlier work
[5] = system: broad panel of solid and hematologic tumor cell lines; settings: cited from earlier work
[6] = Cycle 1, Day 8, Total, all doses (N = 18)
[7] = Cycle 1, Day 15, Total, all doses (N = 18)
[8] = Cycle 1, Day 22, Total, all doses (N = 18)
[9] = Total, all doses (N = 18), cut-off <0.5 × 10^9/L

In the case of `Cc1ccc(C(=O)N(CCCN)C(c2nc3snc(C)c3c(=O)n2Cc2ccccc2)C(C)C)cc1` (stereo not shown) [AZD4877], the “Neutropenia, patients with grade ≥3 abnormal laboratory finding” value ([1]; 25 mg (N = 6)) is reported as 5 (83) N (%), the “Leukopenia, patients with grade ≥3 abnormal laboratory finding” value ([1]; 25 mg (N = 6)) is reported as 5 (83) N (%) and the “Hemoglobin decreased, patients with grade ≥3 abnormal laboratory finding” value ([1]; 25 mg (N = 6)) is reported as 1 (17) N (%). The “Thrombocytopenia, patients with grade ≥3 abnormal laboratory finding” value ([1]; 25 mg (N = 6)) was 1 (17) N (%), the “Weight decreased, patients with grade ≥3 abnormal vital sign” value ([1]; 25 mg (N = 6)) was 0 N (%) and the “Patients experiencing grade ≥3 neutropenia” value ([1]; 25 mg dose cohort) was “five of six”. The “Platelet count, mean (SD)” value ([1]; Cycle 1, Day 8, 10 mg (N = 3)) was 227.3 (36.7) 10^3/µL, the “Total ANC (absolute neutrophil count), mean (SD)” value (“Total ANC … (SD)” for short) ([1]; Cycle 1, Day 8, 10 mg (N = 3)) was 2.00 (0.37) 10^3/µL and the “White blood cell count, mean (SD)” value ([1]; Cycle 1, Day 8, 10 mg (N = 3)) was 4.13 (0.63) 10^3/µL. For the same compound, the “Platelet count, mean (SD)” value ([1]; Cycle 1, Day 8, 15 mg (N = 3)) was 229.0 (35.9) 10^3/µL, the “Total ANC … (SD)” value ([1]; Cycle 1, Day 8, 15 mg (N = 3)) was 3.23 (1.26) 10^3/µL and the “White blood cell count, mean (SD)” value ([1]; Cycle 1, Day 8, 15 mg (N = 3)) was 5.50 (1.48) 10^3/µL. For the same compound, the “Platelet count, mean (SD)” value ([1]; Cycle 1, Day 8, 20 mg (N = 6)) was 245.7 (45.5) 10^3/µL, the “Total ANC … (SD)” value ([1]; Cycle 1, Day 8, 20 mg (N = 6)) was 1.81 (0.99) 10^3/µL and the “White blood cell count, mean (SD)” value ([1]; Cycle 1, Day 8, 20 mg (N = 6)) was 2.97 (1.06) 10^3/µL. The “Platelet count, mean (SD)” value ([1]; Cycle 1, Day 8, 25 mg (N = 6)) was 246.5 (99.7) 10^3/µL, the “Total ANC … (SD)” value ([1]; Cycle 1, Day 8, 25 mg (N = 6)) was 2.00 (0.97) 10^3/µL and the “White blood cell count, mean (SD)” value ([1]; Cycle 1, Day 8, 25 mg (N = 6)) was 3.01 (0.99) 10^3/µL. The “Platelet count, mean (SD)” value [1, 6] was 240.1 (62.6) 10^3/µL, the “Total ANC … (SD)” value [1, 6] was 2.14 (1.01) 10^3/µL and the “White blood cell count, mean (SD)” value [1, 6] was 3.60 (1.37) 10^3/µL. For the same compound, the “Platelet count, mean (SD)” value ([1]; Cycle 1, Day 15, 10 mg (N = 3)) was 203.3 (46.5) 10^3/µL, the “Total ANC … (SD)” value ([1]; Cycle 1, Day 15, 10 mg (N = 3)) was 1.25 (0.27) 10^3/µL and the “White blood cell count, mean (SD)” value ([1]; Cycle 1, Day 15, 10 mg (N = 3)) was 3.59 (0.69) 10^3/µL. For the same compound, the “Platelet count, mean (SD)” value ([1]; Cycle 1, Day 15, 15 mg (N = 3)) was 217.0 (6.1) 10^3/µL, the “Total ANC … (SD)” value ([1]; Cycle 1, Day 15, 15 mg (N = 3)) was 2.33 (1.62) 10^3/µL and the “White blood cell count, mean (SD)” value ([1]; Cycle 1, Day 15, 15 mg (N = 3)) was 4.66 (2.19) 10^3/µL. The “Platelet count, mean (SD)” value ([1]; Cycle 1, Day 15, 20 mg (N = 6)) was 265.2 (79.5) 10^3/µL, the “Total ANC … (SD)” value ([1]; Cycle 1, Day 15, 20 mg (N = 6)) was 1.49 (0.82) 10^3/µL and the “White blood cell count, mean (SD)” value ([1]; Cycle 1, Day 15, 20 mg (N = 6)) was 2.82 (1.20) 10^3/µL. For the same compound, the “Platelet count, mean (SD)” value ([1]; Cycle 1, Day 15, 25 mg (N = 6)) was 184.5 (85.1) 10^3/µL, the “Total ANC … (SD)” value ([1]; Cycle 1, Day 15, 25 mg (N = 6)) was 0.57 (0.50) 10^3/µL and the “White blood cell count, mean (SD)” value ([1]; Cycle 1, Day 15, 25 mg (N = 6)) was 1.58 (0.57) 10^3/µL. For the same compound, the “Platelet count, mean (SD)” value [1, 7] was 219.9 (73.9) 10^3/µL, the “Total ANC … (SD)” value [1, 7] was 1.28 (0.99) 10^3/µL and the “White blood cell count, mean (SD)” value [1, 7] was 2.84 (1.55) 10^3/µL. The “Platelet count, mean (SD)” value ([1]; Cycle 1, Day 22, 10 mg (N = 3)) was 205.0 (54.0) 10^3/µL, the “Total ANC … (SD)” value ([1]; Cycle 1, Day 22, 10 mg (N = 3)) was 1.68 (0.35) 10^3/µL and the “White blood cell count, mean (SD)” value ([1]; Cycle 1, Day 22, 10 mg (N = 3)) was 4.09 (0.66) 10^3/µL. The “Platelet count, mean (SD)” value ([1]; Cycle 1, Day 22, 15 mg (N = 3)) was 232.0 (7.9) 10^3/µL, the “Total ANC … (SD)” value ([1]; Cycle 1, Day 22, 15 mg (N = 3)) was 2.30 (1.50) 10^3/µL and the “White blood cell count, mean (SD)” value ([1]; Cycle 1, Day 22, 15 mg (N = 3)) was 4.53 (1.70) 10^3/µL. The “Platelet count, mean (SD)” value ([1]; Cycle 1, Day 22, 20 mg (N = 6)) was 262.2 (48.0) 10^3/µL, the “Total ANC … (SD)” value ([1]; Cycle 1, Day 22, 20 mg (N = 6)) was 1.25 (0.69) 10^3/µL and the “White blood cell count, mean (SD)” value ([1]; Cycle 1, Day 22, 20 mg (N = 6)) was 2.64 (0.69) 10^3/µL. For the same compound, the “Platelet count, mean (SD)” value ([1]; Cycle 1, Day 22, 25 mg (N = 6)) was 308.7 (117.3) 10^3/µL, the “Total ANC … (SD)” value ([1]; Cycle 1, Day 22, 25 mg (N = 6)) was 1.41 (0.48) 10^3/µL and the “White blood cell count, mean (SD)” value ([1]; Cycle 1, Day 22, 25 mg (N = 6)) was 2.73 (0.68) 10^3/µL. The “Platelet count, mean (SD)” value [1, 8] was 263.1 (81.1) 10^3/µL, the “Total ANC … (SD)” value [1, 8] was 1.55 (0.79) 10^3/µL and the “White blood cell count, mean (SD)” value [1, 8] was 3.23 (1.14) 10^3/µL. For the same compound, the “Any grade ≥3 finding/vital sign, patients with grade ≥3 abnormal laboratory findings/vital signs” value ([1]; Total, all doses (N = 18)) was 12 (67) N (%), the “Blood sodium decreased, patients with grade ≥3 abnormal laboratory finding” value ([1]; Total, all doses (N = 18), cut-off <130 mmol/L) was 1 (6) N (%) and the “Lymphocyte count decreased, patients with grade ≥3 abnormal laboratory finding” value [1, 9] was 1 (6) N (%). For the same compound, the “Lymphopenia, patients with grade ≥3 abnormal laboratory finding” value [1, 9] was 1 (6) N (%), the “Neutropenia, patients with grade ≥3 abnormal laboratory finding” value ([1]; Total, all doses (N = 18)) was 10 (56) N (%) and the “Leukopenia, patients with grade ≥3 abnormal laboratory finding” value ([1]; Total, all doses (N = 18)) was 8 (44) N (%). For the same compound, the “Hemoglobin decreased, patients with grade ≥3 abnormal laboratory finding” value ([1]; Total, all doses (N = 18)) was 1 (6) N (%), the “Thrombocytopenia, patients with grade ≥3 abnormal laboratory finding” value ([1]; Total, all doses (N = 18)) was 1 (6) N (%) and the “Weight decreased, patients with grade ≥3 abnormal vital sign” value ([1]; Total, all doses (N = 18)) was 1 (6) N (%). For the same compound, the “Grade ≥3 leukopenia (laboratory finding), patients” value ([1]; all doses, 18 patients) was 44%, the “Grade ≥3 neutropenia (laboratory finding), patients” value ([1]; all doses, 18 patients) was 56% and the “Maximum tolerated dose (MTD)” value [2] was “not defined”. The “Activity in human tumor xenograft models” value [3] was “activity was observed”, the “Monoaster formation (proof of mechanism)” value ([4]; 25 mg, clinical setting) was “evidence of monoaster formation” and the “Tolerability in Western patients” value ([4]; 25 mg) was “acceptable tolerability profile”. The “Toxicity at 30 mg” value ([4]; 30 mg, parallel US study) was “experienced neutropenia”, the “Recommended dose for further evaluation” value ([4]; parallel US study) was 25 mg and the “Best objective tumor response in Western patients” value ([4]; weekly treatment) was “stable disease ≥12 weeks”. For the same compound, the “Growth of tumor cell lines” value [5] was “inhibit growth”.
